# Data published in ChEMBL document CHEMBL2385077, “Synthesis, local anaesthetic and antiarrhythmic activities of N-alkyl derivatives of proline anilides” (Eur J Med Chem, 2013).
# The source made the active and inactive calls.
# Legend:
# [1] = system: Oryctolagus cuniculus; assay: Surface anesthetic effect in New Zealand white rabbit assessed as time duration; format: functional
# Procedure, shortened: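 Rabbit corneal reflex test: 1% aqueous solution (0.25 ml) instilled into the conjunctival sac over 30 sec. Cornea touched with a pointer (up to 100 per series) at 8, 10, 12 and 15 min, then every 5 min. Six animals per compound; mean ± SEM.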
# [2] = system: Mus musculus; assay: Antiarrhythmic activity in iv dosed Swiss albino mouse assessed as inhibition of calcium chloride-induced cardiac arrhythmia after 15 mins; format: functional; settings: Heart, 0.25 h
# Procedure, shortened: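 Swiss albino mice received compound i.v. at doses up to ½ LD50 (acute i.v. toxicity measured beforehand). Fifteen minutes later arrhythmia was provoked by i.v. calcium chloride (3%, 280 mg/kg). ED50 was taken as the mean effective dose preventing arrhythmia-associated mortality, and was determined only when below ½ LD50.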
# [3] = Toxicity in iv dosed Swiss albino mouse after 72 hrs; format: organism-based; settings: in vivo
# Procedure, shortened: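 Albino Swiss mice of both sexes, 18-22 g, received aqueous solutions via tail vein at increasing doses. Mortality and behavioural changes followed for 72 h. LD50 reported in mg/kg with range in parentheses.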
# [4] = system: Mus musculus; assay: Antiarrhythmic index, ratio of LD50 for Swiss albino mouse to ED50 for calcium chloride-induced Swiss albino mouse; format: functional, Heart
# Procedure, shortened: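 ED50 taken as mean effective dose preventing arrhythmia-associated death, reported only when below ½ LD50. LD50 from acute i.v. toxicity in mice. Index computed as LD50/ED50.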
# [5] = system: Rattus norvegicus; assay: Anesthetic effect in Wistar rat assessed as increase in depth of anesthesia after 35 mins by infiltration local anaesthetic activity assay relative to control; format: functional, organism-based
# Procedure, shortened: (§1)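 Shaved lumbar back skin of Wistar rats; electrical stimulation threshold for surface muscle contraction found first (rectangular pulses, 0.36 to 14.0 V, 0.3 ms, 50 Hz). 0.5% compound in saline given as 0.2 ml intradermal plus 0.2 ml subcutaneous. Threshold re-measured at 3 and 5 min, then every 5 min until back to baseline. Depth is % threshold change from initial; >2-fold rise = 100% anaesthesia. Six rats per compound.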
# [6] = system: Rattus norvegicus; assay: Anesthetic effect in Wistar rat assessed as duration of complete blockage of muscle contraction by infiltration local anaesthetic activity assay; format: functional, Muscle tissue; procedure, shortened: as §1
# [7] = system: Rattus norvegicus; assay: Anesthetic effect in Wistar rat assessed as time taken for blockage of muscle contraction by infiltration local anaesthetic activity assay; format: functional, Muscle tissue; procedure, shortened: as §1
# [8] = system: Rattus norvegicus; assay: Anesthetic effect in Wistar rat assessed as duration of blockage of muscle contraction by infiltration local anaesthetic activity assay; format: functional, Muscle tissue; procedure, shortened: as §1
# [9] = system: Rattus norvegicus; assay: Anesthetic effect in Wistar rat assessed as increase in threshold value by infiltration local anaesthetic activity assay relative to control; format: functional; procedure, shortened: as §1
compound,measurement,setting,value
CCN(CC)CC(=O)Nc1c(C)cccc1C [LIDOCAINE],Time,[1],37.8 min
same,ED50,[2],7.7 mg/kg
Cl.O=C(Nc1ccccc1Cl)C1CCCN1C1CCCCC1 (mixture of isomers),Time,[1],41.3 min
same,ED50,[2],13.7 mg/kg
same,LD50 at 72 h,[3],95 mg/kg
same,Ratio LD50/ED50,[4],6.9
CCCCN1CCCC1C(=O)Nc1ccccc1C (racemic),Activity,[5],inactive
CCCCN1CCCC1C(=O)Nc1ccc(Br)cc1Br.Cl (mixture of isomers),ED50,[2],69 mg/kg
same,LD50 at 72 h,[3],239 mg/kg
same,Ratio LD50/ED50,[4],3.5
Cc1cc(C)c(NC(=O)C2CCCN2C2CCCCC2)c(C)c1.Cl (stereo not drawn) [CYCLOMECAINE],Time,[1],124.5 min
same,ED50,[2],2.9 mg/kg
same,LD50 at 72 h,[3],15 mg/kg
same,Ratio LD50/ED50,[4],5.2
CCCCN1CCCC1C(=O)Nc1ccc(C)cc1C.Cl (mixture of isomers),Time,[1],59 min
same,ED50,[2],> 30 mg/kg
same,LD50 at 72 h,[3],60 mg/kg
CCCCN1CCCC1C(=O)Nc1ccccc1I.Cl (mixture of isomers),Time,[1],20.3 min
same,ED50,[2],7.3 mg/kg
same,LD50 at 72 h,[3],41 mg/kg
same,Ratio LD50/ED50,[4],5.6
CCCCN1CCCC1C(=O)Nc1ccccc1C(F)(F)F.Cl (mixture of isomers),Time,[1],20.4 min
same,ED50,[2],5.8 mg/kg
same,LD50 at 72 h,[3],35.5 mg/kg
same,Ratio LD50/ED50,[4],6.1
CCN1CCCC1C(=O)Nc1ccccc1C.Cl (mixture of isomers),ED50,[2],> 18.4 mg/kg
same,LD50 at 72 h,[3],36.8 mg/kg
CCCCN1CCCC1C(=O)Nc1ccccc1C.Cl (mixture of isomers),Time,[6],12.5 min
same,Time,[1],49.4 min
same,ED50,[2],5.4 mg/kg
same,LD50 at 72 h,[3],16.3 mg/kg
same,Ratio LD50/ED50,[4],3
same,Time,[7],1 min
Cc1ccccc1NC(=O)[C@@H]1CCCN1C.Cl,ED50,[2],> 16.3 mg/kg
same,LD50 at 72 h,[3],32.5 mg/kg
CCCCN1CCCCC1C(=O)Nc1c(C)cccc1C (stereo not drawn) [BUPIVACAINE],Time,[6],102.5 min
same,Time,[8],155 min
same,Time,[1],94 min
same,ED50,[2],3.5 mg/kg
same,LD50 at 72 h,[3],8.9 mg/kg
same,Ratio LD50/ED50,[4],2.5
same,Time,[7],1 min
Cc1ccccc1NC(=O)[C@@H]1CCCN1Cc1ccccc1.Cl,ED50,[2],10.9 mg/kg
same,LD50 at 72 h,[3],35.5 mg/kg
same,Ratio LD50/ED50,[4],3.3
CCCCN1CCCC1C(=O)Nc1c(C)cccc1C.Cl (mixture of isomers),Time,[6],20 min
same,Time,[1],57.5 min
same,Activity,[9],90%
same,ED50,[2],> 4.6 mg/kg
same,LD50 at 72 h,[3],9.2 mg/kg
same,Time,[7],1 min
Cc1ccccc1NC(=O)C1CCCN1C1CCCCC1.Cl (mixture of isomers),Time,[1],46.5 min
same,ED50,[2],> 6.5 mg/kg
same,LD50 at 72 h,[3],12.9 mg/kg
CCCCN1CCCC1C(=O)Nc1ccc(Cl)cc1Cl.Cl (mixture of isomers),ED50,[2],> 16.3 mg/kg
same,LD50 at 72 h,[3],32.5 mg/kg
CCCCCN1CCCC1C(=O)Nc1ccccc1C.Cl (mixture of isomers),Time,[1],59.8 min
same,ED50,[2],5.5 mg/kg
same,LD50 at 72 h,[3],32.5 mg/kg
same,Ratio LD50/ED50,[4],5.9
CCCCCCN1CCCC1C(=O)Nc1ccccc1C.Cl (mixture of isomers),Time,[8],115 min
same,Time,[1],75.7 min
same,ED50,[2],5.6 mg/kg
same,LD50 at 72 h,[3],35.5 mg/kg
same,Ratio LD50/ED50,[4],6.3
same,Time,[7],1 min
Cc1ccc(NC(=O)C2CCCN2C2CCCCC2)c(C)c1.Cl (mixture of isomers),Time,[8],126.3 min
same,Time,[1],73.2 min
same,ED50,[2],8.9 mg/kg
same,LD50 at 72 h,[3],65 mg/kg
same,Ratio LD50/ED50,[4],7.3
same,Time,[7],1 min
CCCCN1CCCC1C(=O)Nc1ccccc1CC.Cl (mixture of isomers),Time,[1],12.7 min
same,ED50,[2],7.1 mg/kg
same,LD50 at 72 h,[3],30 mg/kg
same,Ratio LD50/ED50,[4],4.2
CCCN1CCCC[C@H]1C(=O)Nc1c(C)cccc1C [ROPIVACAINE],Time,[6],58.8 min
same,Time,[8],80 min
same,Time,[1],58.4 min
same,ED50,[2],3.7 mg/kg
same,LD50 at 72 h,[3],14.1 mg/kg
same,Ratio LD50/ED50,[4],3.8
same,Time,[7],1 min
